Laboratory results taken from ChEMBL document CHEMBL4811303, “Synthesis and evaluation of trypanocidal activity of derivatives of naturally occurring 2,5-diphenyloxazoles” (Bioorg Med Chem, 2021).

Experiments:
[1] = test system: Trypanosoma brucei brucei; experiment: Trypanocidal activity against Trypanosoma brucei brucei assessed as reduction in intracellular ATP production incubated for 72 hrs by CellTiter-Glo luminescent cell viability assay; assay type: functional, organism-based
Procedure, shortened: (§1)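 Bloodstream trypanosomes in 96-well culture were exposed to compound in 5-fold serial dilutions from 25 µg/mL to 1.6 ng/mL for 72 h. Seeding and temperature: T. b. brucei, T. b. gambiense and T. b. rhodesiense at 5×10^3 cells/mL and 37 °C; T. evansi at 1×10^4 cells/mL and 37 °C; T. congolense at 2×10^5 cells/mL and 33 °C. Viability was read as intracellular ATP by CellTiter-Glo luminescence. Three replicates; IC50 calculated.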

[2] = test system: Trypanosoma brucei gambiense; experiment: Trypanocidal activity against Trypanosoma brucei gambiense assessed as reduction in intracellular ATP production incubated for 72 hrs by CellTiter-Glo luminescent cell viability assay; assay type: functional, organism-based; procedure, shortened: as §1
[3] = test system: Trypanosoma brucei rhodesiense; experiment: Trypanocidal activity against Trypanosoma brucei rhodesiense assessed as reduction in intracellular ATP production incubated for 72 hrs by CellTiter-Glo luminescent cell viability assay; assay type: functional, organism-based; procedure, shortened: as §1
Trypanosoma congolense = experiment: Trypanocidal activity against Trypanosoma congolense assessed as reduction in intracellular ATP production incubated for 72 hrs by CellTiter-Glo luminescent cell viability assay; assay type: functional, organism-based; procedure, shortened: as §1
Trypanosoma evansi = experiment: Trypanocidal activity against Trypanosoma evansi assessed as reduction in intracellular ATP production incubated for 72 hrs by CellTiter-Glo luminescent cell viability assay; assay type: functional, organism-based; procedure, shortened: as §1
MDBK cells (Bos taurus) = experiment: Cytotoxicity against bovine MDBK cells assessed as reduction in cell viability incubated for 72 hrs by CCK8 assay
[4] = Selectivity index, ratio of IC50 for cytotoxicity against bovine MDBK cells to IC50 for Trypanocidal activity against Trypanosoma evansi
[5] = Selectivity index, ratio of IC50 for cytotoxicity against bovine MDBK cells to IC50 for Trypanocidal activity against Trypanosoma congolense
[6] = Selectivity index, ratio of IC50 for cytotoxicity against bovine MDBK cells to IC50 for Trypanocidal activity against Trypanosoma brucei brucei; details: cattle
[7] = Selectivity index, ratio of IC50 for cytotoxicity against bovine MDBK cells to IC50 for Trypanocidal activity against Trypanosoma brucei gambiense; details: cattle
[8] = Selectivity index, ratio of IC50 for cytotoxicity against bovine MDBK cells to IC50 for Trypanocidal activity against Trypanosoma brucei rhodesiense

| SMILES | IC50 [1] [µM] | IC50 [2] [µM] | IC50 [3] [µM] | IC50 (Trypanosoma congolense) [µM] | IC50 (Trypanosoma evansi) [µM] | IC50 (MDBK cells (Bos taurus)) [µM] | selectivity ratio [4] | selectivity ratio [5] | selectivity ratio [6] | selectivity ratio [7] | selectivity ratio [8] |
| --- | --- | --- | --- | --- | --- | --- | --- | --- | --- | --- | --- |
| CCCOc1ccccc1-c1cnc(-c2cccc(OC)c2OC)o1 | 20.3 | 28.2 | 27.1 | 7.6 | 28.4 | > 295 | > 10 | > 39 | > 15 | > 10 | > 11 |
| COCOc1ccccc1-c1cnc(-c2cccc(OC)c2OC)o1 | 21.5 | 19.6 | 26.2 | 3.9 | 25.8 | 82.2 | 3.2 | 21 | 3.8 | 4.2 | 3.1 |
| COc1cccc(-c2cnc(-c3cccc(OC)c3OC)o2)c1OC | 70 | 69.2 | 70.2 | 26.4 | 65.5 | 90.8 | 1.4 | 3.4 | 1.3 | 1.3 | 1.3 |
| Oc1ccccc1-c1nnc(-c2cccc(O)c2O)s1 | 3.9 | 4.6 | 4.4 | 0.85 | 2.1 | 13.6 | 6.3 | 16 | 3.5 | 3 | 3.1 |
| COc1ccccc1-c1cnc(-c2cccc(OC)c2OC)s1 | 32 | 31.4 | 29.6 | 5.7 | 30.9 | 114 | 3.7 | 20 | 3.6 | 3.6 | 3.9 |
| Oc1ccc(O)c(-c2cnc(-c3cc(O)ccc3O)o2)c1 | 54.7 | 78.3 | 72.1 | 8.6 | 44.4 | 22.7 | 0.51 | 2.6 | 0.41 | 0.29 | 0.31 |
| CC(=O)Oc1ccc(OC(C)=O)c(-c2cnc(-c3cc(OC(C)=O)ccc3OC(C)=O)o2)c1 | 35.2 | 49.8 | 47.4 | 16.8 | 44.7 | 30 | 0.67 | 1.8 | 0.85 | 0.6 | 0.63 |
| COc1cccc(-c2cnc(-c3ccc(OC)c(OC)c3OC)o2)c1OC | 64.1 | 63.1 | 64.5 | 51.3 | 19.9 | > 269 | > 14 | > 5.3 | > 4.2 | > 4.3 | > 4.2 |
| COc1cccc(-c2ncc(-c3ccccc3OC)o2)c1 | > 88.9 | > 88.9 | > 88.9 | 6.7 | > 88.9 | 161 | < 1.8 | 24 | < 1.8 | < 1.8 | < 1.8 |
| COc1cccc(-c2ncc(-c3ccc(OC)c(OC)c3OC)o2)c1OC | 64.9 | 63.4 | 65 | 23.6 | 59.8 | 99.1 | 1.7 | 4.2 | 1.5 | 1.6 | 1.5 |
| COc1cccc(-c2ncc(-c3ccccc3C)o2)c1OC | 39.1 | 40 | 40 | 3 | 36 | 56.9 | 1.6 | 19 | 1.5 | 1.4 | 1.4 |
| Oc1ccc(O)c(-c2cnc(-c3ccccc3)o2)c1 | 20.6 | 17.8 | 18.1 | 4.7 | 12.2 | 7.5 | 0.61 | 1.6 | 0.36 | 0.42 | 0.42 |
| COc1ccccc1-c1coc(-c2cccc(OC)c2OC)n1 | 38.1 | 38.7 | 31.6 | 9.4 | 37.9 | > 321 | > 8.5 | > 34 | > 8.4 | > 8.3 | > 10 |
| COc1cccc(-c2ncc(-c3ccccc3[N+](=O)[O-])o2)c1OC | 49.6 | 63.4 | 56.4 | 8.4 | 49 | > 306 | > 6.3 | > 36 | > 6.2 | > 4.8 | > 5.4 |
| Oc1ccccc1-c1cnc(-c2cccc(O)c2O)o1 | 9.1 | 13.5 | 2.8 | 1.1 | 4.7 | 7 | 1.5 | 6.3 | 0.77 | 0.52 | 2.5 |
| Oc1ccc(O)c(-c2ncc(-c3ccccc3O)o2)c1 | 25.9 | 80.9 | 84.2 | 9.5 | 22.2 | 77.4 | 3.5 | 8.2 | 3 | 0.96 | 0.92 |
| COc1cccc(-c2ncc(-c3ccc4ccccc4c3)o2)c1OC | 71.5 | 51.7 | 71.7 | 45.8 | 71.2 | 42.7 | 0.6 | 0.93 | 0.6 | 0.83 | 0.6 |
| COc1cccc(-c2ncc(-c3ccccc3N)o2)c1OC | 59.8 | 46.2 | 62.1 | 9.1 | 105 | 47.6 | 0.45 | 5.2 | 0.8 | 1 | 0.77 |
| COc1ccccc1-c1cnc(-c2c(OC)cccc2OC)o1 | 19.7 | 24.6 | 18.4 | 5.3 | 21.7 | 37.6 | 1.7 | 7.1 | 1.9 | 1.5 | 2 |
| COc1ccc(-c2ncc(-c3ccccc3OC)o2)c(OC)c1 | 75.3 | 35.8 | 59.2 | 15.3 | 65.1 | 59.5 | 0.91 | 3.9 | 0.79 | 1.7 | 1 |
| COc1cccc(-c2ncc(-c3c(OC)cccc3OC)o2)c1OC | 31.6 | 25.8 | 32.2 | 7.7 | 26.6 | 91.6 | 3.4 | 12 | 2.9 | 3.5 | 2.8 |
| CC(=O)Oc1ccc(OC(C)=O)c(-c2cnc(-c3ccccc3)o2)c1 | 16.6 | 41.9 | 64.4 | 3.9 | 18.9 | 9.6 | 0.51 | 2.4 | 0.58 | 0.23 | 0.15 |
| COc1cccc(-c2cnc(-c3cccc(OC)c3OC)o2)c1 | 76 | 73.9 | 76.1 | 10.3 | 68.2 | 96.3 | 1.4 | 9.3 | 1.3 | 1.3 | 1.3 |
| COc1ccc(-c2cnc(-c3cccc(OC)c3OC)o2)c(OC)c1 | 35.4 | 31.2 | 28.7 | 1.5 | 28.2 | > 293 | > 10 | > 190 | > 8.3 | > 9.4 | > 10 |
